Where “and” joins values, the source holds several entries; their conditions need not be identical. Equal values may be shown once.
Legend:
[1] = molecular target: T1, Vent(exo^−) polymerase (Thermococcus litoralis, UniProt P30317, D141A/DEL1082-1471/DEL495-1032/E143A); conditions: cited from earlier work
T1 sequence (P30317 with tags, fused parts or gaps D141A/E143A/DEL495-1032/DEL1082-1471): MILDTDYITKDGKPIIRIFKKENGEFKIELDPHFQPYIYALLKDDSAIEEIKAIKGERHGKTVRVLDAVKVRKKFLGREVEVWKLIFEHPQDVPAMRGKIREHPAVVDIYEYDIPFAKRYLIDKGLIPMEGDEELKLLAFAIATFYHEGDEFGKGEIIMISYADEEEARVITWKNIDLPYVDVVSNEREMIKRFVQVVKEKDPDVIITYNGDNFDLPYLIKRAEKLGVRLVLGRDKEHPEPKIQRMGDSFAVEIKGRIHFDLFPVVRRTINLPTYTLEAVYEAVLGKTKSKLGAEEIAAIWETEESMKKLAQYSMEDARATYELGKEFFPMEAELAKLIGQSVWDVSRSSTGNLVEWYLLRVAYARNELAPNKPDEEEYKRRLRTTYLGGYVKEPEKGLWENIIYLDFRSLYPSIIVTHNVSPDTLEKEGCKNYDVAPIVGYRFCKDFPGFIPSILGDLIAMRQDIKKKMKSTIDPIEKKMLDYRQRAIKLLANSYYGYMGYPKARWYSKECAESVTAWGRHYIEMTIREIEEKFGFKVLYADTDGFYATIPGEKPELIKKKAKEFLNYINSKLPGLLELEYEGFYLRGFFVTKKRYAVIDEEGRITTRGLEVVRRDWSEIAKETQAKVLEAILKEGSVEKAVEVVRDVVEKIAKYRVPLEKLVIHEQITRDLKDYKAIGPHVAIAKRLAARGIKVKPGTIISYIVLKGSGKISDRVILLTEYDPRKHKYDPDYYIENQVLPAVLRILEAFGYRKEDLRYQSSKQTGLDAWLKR

[2] = molecular target: T1, Vent(exo^−) polymerase; assay: PCR of TCF1 exons 2 and 10 with TTP or HOMedUTP; format: biochemical; conditions: 200 μM each dNTP
Method in brief: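 Human genomic DNA (~50 ng) was amplified with 0.4 µM primer pairs and one unit of Vent(exo−). Buffer was 1× ThermoPol (20 mM Tris–HCl pH 8.8, 2 mM MgSO4, etc.) with 1 M betaine. dATP, dCTP and dGTP were at 200 μM each, with TTP or HOMedUTP. Cycling: 95°C 4 min; 35× (95°C 30 s, 59°C 30 s, 72°C 90 s); 72°C 7 min. Expected products: 602 bp (exon 2) and 670 bp (exon 10).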

[3] = molecular target: T1, Vent(exo^−) polymerase; assay: Nucleotide selectivity; format: biochemical; conditions: each mismatch combination
Method in brief: (§1)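 Base discrimination was measured by PEP assay. OligoTemplate-4 was replaced with 40 nM oligoTemplate-2 or oligoTemplate-5 to give mismatched template bases. For the T—G mismatch, 5 nM BODIPY-FL primer-3 was hybridised to 40 nM oligoTemplate-8. The selectivity ratio is the mismatched IC50 divided by the matched IC50.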

[4] = molecular target: T2, Therminator polymerase (Thermococcus sp., UniProt Q56366, A485L/D141A/E143A); assay: Nucleotide selectivity; format: biochemical
T2 sequence (Q56366 1-775 D141A/E143A/A485L): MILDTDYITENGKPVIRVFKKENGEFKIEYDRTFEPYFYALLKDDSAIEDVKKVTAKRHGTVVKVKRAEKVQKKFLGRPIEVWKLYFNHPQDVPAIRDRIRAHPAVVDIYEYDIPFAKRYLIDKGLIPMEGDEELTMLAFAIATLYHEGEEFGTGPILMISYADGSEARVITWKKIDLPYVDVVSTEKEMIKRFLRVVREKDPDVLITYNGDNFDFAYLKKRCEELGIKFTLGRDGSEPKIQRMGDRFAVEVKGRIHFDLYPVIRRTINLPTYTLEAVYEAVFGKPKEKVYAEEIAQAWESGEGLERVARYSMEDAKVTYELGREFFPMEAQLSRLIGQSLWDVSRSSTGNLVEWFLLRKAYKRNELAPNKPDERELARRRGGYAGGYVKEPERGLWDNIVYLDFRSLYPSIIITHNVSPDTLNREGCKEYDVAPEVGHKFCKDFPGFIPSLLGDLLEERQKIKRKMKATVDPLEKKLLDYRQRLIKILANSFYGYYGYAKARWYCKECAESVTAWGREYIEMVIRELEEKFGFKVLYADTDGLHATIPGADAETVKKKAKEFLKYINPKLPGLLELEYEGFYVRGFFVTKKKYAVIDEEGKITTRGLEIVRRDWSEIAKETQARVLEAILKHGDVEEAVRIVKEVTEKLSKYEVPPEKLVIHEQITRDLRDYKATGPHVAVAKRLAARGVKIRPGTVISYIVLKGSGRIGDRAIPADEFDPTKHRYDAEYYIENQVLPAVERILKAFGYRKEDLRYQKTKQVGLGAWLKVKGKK
Method in brief: as §1

[5] = molecular target: T2, Therminator polymerase; assay: Weighted-sum assay for termination; format: biochemical; conditions: nucleotide at 3 μM (∼1000× IC50), oligoTemplate-7
[6] = molecular target: T1, Vent(exo^−) polymerase; assay: Weighted-sum assay for termination; format: biochemical; conditions: nucleotide at 3 μM (∼1000× IC50), oligoTemplate-7
[7] = Photochemical cleavage studies; format: physicochemical; conditions: 50 mM NaN3; 365 nm UV; incorporated in primer-1/oligoTemplate-4
Method in brief: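 Analogs (100 nM final) were incorporated as in PEP on BODIPY-FL primer-1/oligoTemplate-4 (10 nM/80 nM). Reactions were quenched in FBD solution (20% formamide, 10 mM Na2EDTA pH 8.0, Blue Dextran) or 50 mM sodium azide. Samples were irradiated at 365 nm for various times, then iced, mixed with formamide stop solution and run on an AB 377 sequencer. DT50 is the time for 50% cleavage, from triplicates ± 1 SD.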

[8] = molecular target: T2, Therminator polymerase; assay: Ten cycle CRT sequencing; format: biochemical; conditions: 3 μM; UV cleavage in 50 mM sodium azide
Method in brief: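 Biotinylated oligoTemplate-7 was bound to streptavidin M-270 beads with BODIPY-FL primer-2S, then preloaded with 0.5 U Therminator in 1× ThermoPol on ice for 5 min. Each cycle: incorporation at 65°C for 5 min, W10 washes, then 365 nm UV (~0.7 W/cm2, 4× 1 min) in 50 mM azide and ThermoPol washes. After ten cycles, products were run on a 10% polyacrylamide gel (377). Band quantification gave cycle efficiency (incorporation × cleavage) and dephasing (%n–2, %n–1, %n+1).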

[9] = molecular target: TaqFS polymerase (Thermus aquaticus, UniProt P19821, F667Y/G46D); assay: PEP; format: biochemical; conditions: TaqFS; Not Active = no visible +1 band in 377 gel image at 100 μM
Sequence of TaqFS polymerase (P19821 whole entry G46D/F667Y): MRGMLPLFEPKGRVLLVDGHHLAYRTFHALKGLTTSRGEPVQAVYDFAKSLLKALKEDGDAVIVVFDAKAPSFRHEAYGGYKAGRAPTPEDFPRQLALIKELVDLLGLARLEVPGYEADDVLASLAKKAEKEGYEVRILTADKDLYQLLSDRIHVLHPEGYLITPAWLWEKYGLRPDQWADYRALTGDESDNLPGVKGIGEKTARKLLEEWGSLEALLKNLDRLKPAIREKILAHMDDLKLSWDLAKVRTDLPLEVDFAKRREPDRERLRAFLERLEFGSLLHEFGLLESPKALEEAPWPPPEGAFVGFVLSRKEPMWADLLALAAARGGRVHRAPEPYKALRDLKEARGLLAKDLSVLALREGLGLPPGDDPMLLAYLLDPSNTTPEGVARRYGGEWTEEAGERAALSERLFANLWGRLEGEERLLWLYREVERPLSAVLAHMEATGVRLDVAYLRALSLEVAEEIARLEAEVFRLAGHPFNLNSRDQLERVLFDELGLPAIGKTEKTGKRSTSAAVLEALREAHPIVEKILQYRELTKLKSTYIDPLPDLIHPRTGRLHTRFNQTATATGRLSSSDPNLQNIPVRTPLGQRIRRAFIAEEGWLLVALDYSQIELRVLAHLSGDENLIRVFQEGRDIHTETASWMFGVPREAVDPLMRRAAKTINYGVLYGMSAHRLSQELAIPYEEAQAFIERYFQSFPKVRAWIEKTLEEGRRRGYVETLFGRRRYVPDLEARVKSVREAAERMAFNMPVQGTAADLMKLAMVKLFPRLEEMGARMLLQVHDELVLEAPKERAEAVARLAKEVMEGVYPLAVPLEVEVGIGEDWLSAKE
Method in brief: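 Polymerase end-point assay for single-base incorporation. 5 nM BODIPY-FL-labelled primer-1 was hybridised to 40 nM oligoTemplate-4, with the interrogation base complementary to dU. Absence of a +1 band on the 377 gel image at 100 μM counts as not active. IC50 was averaged from triplicates ± 1 SD. Incorporation bias is the analog IC50 divided by the natural-nucleotide (HOMedUTP) IC50.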

Row | Structure (SMILES) | Selectivity ratios / mismatch discrimination (in words) [4] | Weighted-sum value [5] | Weighted-sum value [6] | DT50 values (time at which 50% of 2-nitrobenzyl groups were photochemically cleaved) [7] | further results
1 | C=CCO[C@H]1C[C@H](n2cnc3c(N)ncnc32)O[C@@H]1COP(=O)(O)OP(=O)(O)OP(=O)(O)O [3′-O-allyl-dATP] |  |  |  |  | Incorporation by polymerase (in words) [1]: not efficiently incorporated
2 | O=c1[nH]c(=O)n([C@H]2C[C@H](O)[C@@H](COP(=O)(O)OP(=O)(O)OP(=O)(O)O)O2)cc1CO [HOMedUTP, 5-hydroxymethyl-2′-deoxyuridine triphosphate] |  |  |  |  | PCR product yield and size, HOMedUTP in place of TTP [2]: Comparable yields and product size; Selectivity ratio (mismatched IC50/matched IC50) [3]: greater than three orders of magnitude
3 | Cc1cn([C@H]2C[C@H](O)[C@@H](COP(=O)(O)OP(=O)(O)OP(=O)(O)O)O2)c(=O)n(Cc2ccccc2[N+](=O)[O-])c1=O [T.I, N^3-(2-Nitrobenzyl)-thymidine-5’-triphosphate] | indiscriminately against all mismatched template bases |  |  |  | 
4 | CC(C)[C@H](OCc1cn([C@H]2C[C@H](O)[C@@H](COP(=O)(O)OP(=O)(O)OP(=O)(O)O)O2)c(=O)[nH]c1=O)c1ccccc1[N+](=O)[O-] [dU.IV, 5-[(S)-1-(2-Nitrophenyl)-2-methyl-propyloxy]methyl-2'-deoxyuridine-5’-triphosphate] | almost three orders of magnitude | 1.9 and 1.9 ± 0.2 | 1.7 and 1.7 ± 0.1 | 1.8 s and 1.8 ± 0.1 s | 
5 | CC(C)(C)[C@H](OCc1cn([C@H]2C[C@H](O)[C@@H](COP(=O)(O)OP(=O)(O)OP(=O)(O)O)O2)c(=O)[nH]c1=O)c1ccccc1[N+](=O)[O-] [dU.V, 5-[(S)-1-(2-nitrophenyl)-2,2-dimethyl-propyloxy]methyl-2'-deoxyuridine-5’-triphosphate] | almost three orders of magnitude | 1.0 and 1.0 ± 0.0 | 1.0 and 1.0 ± 0.0 | 1.3 s and 1.3 ± 0.1 s | Overall signal of reaction products over the 10 CRT cycles [8]: remained relatively constant; IC50 values (activity in words) [9]: not incorporated

Source: article PMC3064798 (Nucleic Acids Research, 2011)
